Reference: article PMC2882558 (Biopolymers, 2010)
Where two headings read alike, the source gives them in different places. Square brackets hold non-standard residues; d marks the D form. Ends that are not written are not given here. Peptide text beside a SMILES is read from it. Nle = CCCC[C@H](N)C(=O)O

Key:
[1] = system: 20S proteasome activated with 0.005% SDS, ChT-L activity; experiment: ChT-L peptidase activity of SDS-activated 20S proteasome; type: biochemical, human; conditions: 100% = DMSO solvent control
[2] = Solubility in NMR phosphate buffer; type: physicochemical; conditions: KH2PO4/Na2HPO4 buffer, pH 6.8 (NMR samples)
20S proteasome = experiment: Peptidase activities of 20S proteasome; type: biochemical, human; conditions: single peptides; not shown
Outline: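 Human erythrocyte 20S CP, latent or 0.005% SDS-activated, 3 nM final; 50 mM Tris/HCl pH 8.0, DMSO ≤3% final. Test peptide preincubated 10 min at room temperature, then substrate added at 50 or 100 μM final: Suc-LLVY-MCA (ChT-L), Boc-LRR-MCA (T-L), Z-LLE-βNA (PGPH). Emission 460 nm every 2 min, ≤60 min, 37°C; nmol product/mg CP/s; ≥3 repeats across proteasome batches.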

[3] = system: 20S proteasome (CP) with PA28αβ activator; type: biochemical, human
Outline: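 Human erythrocyte 20S CP (3 nM final) in 50 mM Tris/HCl pH 8.0 was pretreated with DMSO (≤3% final) or peptide, then mixed with purified human PA28αβ at set molar ratios. After 5 min preincubation, SucLLVY-MCA (50 or 100 μM final) was added. AMC fluorescence at 460 nm was read every 2 min for up to 60 min at 37°C. Activity was expressed as nmol AMC/mg CP/s, with ≥3 repeats using different proteasome batches.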

## CCCC[C@H](NC(=O)CNC(=O)[C@H](CCCCN)NC(=O)[C@@H](NC(=O)[C@H](CCC(=O)O)NC(=O)CNC(=O)[C@H](CCCNC(=N)N)NC(=O)[C@@H]1CCCN1C(=O)[C@H](CCCCN)NC(=O)[C@@H](N)CCCCN)[C@@H](C)O)C(=O)N[C@H](C(=O)N[C@@H](Cc1ccc(O)cc1)C(N)=O)[C@@H](C)CC [KKP] (H-KKPRGETKG[Nle]IY-NH2)
[1]; 1 mM peptide
  % of Ch-L activity, SDS-activated proteasome: 107%
[1]; 2 mM peptide
  % of Ch-L activity, SDS-activated proteasome: 115%
[1]; 5 mM peptide
  % of Ch-L activity, SDS-activated proteasome: 108%
[1]; 10 mM peptide
  % of Ch-L activity, SDS-activated proteasome: 106%

## N=C(N)NCCC[C@H](NC(=O)CN)C(=O)N[C@@H](CCCCN)C(=O)N[C@@H](CCCCN)C(=O)N[C@@H](CCCNC(=N)N)C(=O)N[C@@H](CCCNC(=N)N)C(=O)N[C@@H](CCC(N)=O)C(=O)N[C@@H](CCCNC(=N)N)C(=O)N[C@@H](CCCNC(=N)N)C(=O)N[C@@H](CCCNC(=N)N)C(=O)N1CCC[C@H]1C(=O)N[C@@H](CO)C(N)=O [Tat1]
[2]
  Solubility in buffer: not fully soluble

## IPKIEDGNDFGV
20S proteasome
  Effect on any of the peptidase activities of 20S proteasome: did not substantially affect

## IPRIEDGNNFGV
20S proteasome
  Effect on any of the peptidase activities of 20S proteasome: did not substantially affect

## PA28αβ: purified human PA28αβ proteasome activator (BioMol Inc.)
[3]; CP:PA28αβ molar ratio 1:1
  Activation of CP by PA28αβ (fold): approximately 2,5 x
[3]; CP:PA28αβ molar ratio 1:2
  Activation of CP by PA28αβ (fold): ~5 x
[3]; CP:PA28αβ molar ratio 1:4
  Activation of CP by PA28αβ (fold): ~8 x

## RKKRRQRRQDPI-NH2 [Tat2]
[2]
  Solubility in buffer: not fully soluble
